{"source": "ChEMBL document CHEMBL5107935", "about": "“Modulating β-arrestin 2 recruitment at the δ- and μ-opioid receptors using peptidomimetic ligands” (RSC Med Chem, 2021)", "key": {"[1]": {"target": "T1, Delta-type opioid receptor (Homo sapiens, UniProt P41143)", "T1 sequence (P41143 whole entry)": "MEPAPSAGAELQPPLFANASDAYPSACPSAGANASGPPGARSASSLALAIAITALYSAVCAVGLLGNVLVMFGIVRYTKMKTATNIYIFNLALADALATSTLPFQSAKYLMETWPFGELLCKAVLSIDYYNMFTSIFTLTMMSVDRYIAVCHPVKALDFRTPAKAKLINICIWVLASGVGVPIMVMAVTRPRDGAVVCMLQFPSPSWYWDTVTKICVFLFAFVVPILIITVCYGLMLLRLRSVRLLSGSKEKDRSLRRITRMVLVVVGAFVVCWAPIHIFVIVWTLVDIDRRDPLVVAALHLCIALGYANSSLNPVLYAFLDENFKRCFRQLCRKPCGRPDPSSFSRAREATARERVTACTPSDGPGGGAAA", "test": "Displacement of [3H]DPDPE from human delta opioid receptor expressed in CHO cell membrane measured after 90 mins by liquid scintillation counting method", "assay_type": "cell membranes", "procedure,_shortened": "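Membranes (7 μg protein) were added and incubated 90 min at room temperature in 50 mM Tris HCl, 10 mM MgCl2, 1 mM EDTA, pH 7.4. Samples were filtered on GF-B, washed 4× with ice-cold 50 mM Tris HCl, and counted by scintillation. Points were run in duplicate.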"}, "[2]": {"target": "T2, Mu-type opioid receptor (Homo sapiens, UniProt P35372)", "T2 sequence (P35372 whole entry)": "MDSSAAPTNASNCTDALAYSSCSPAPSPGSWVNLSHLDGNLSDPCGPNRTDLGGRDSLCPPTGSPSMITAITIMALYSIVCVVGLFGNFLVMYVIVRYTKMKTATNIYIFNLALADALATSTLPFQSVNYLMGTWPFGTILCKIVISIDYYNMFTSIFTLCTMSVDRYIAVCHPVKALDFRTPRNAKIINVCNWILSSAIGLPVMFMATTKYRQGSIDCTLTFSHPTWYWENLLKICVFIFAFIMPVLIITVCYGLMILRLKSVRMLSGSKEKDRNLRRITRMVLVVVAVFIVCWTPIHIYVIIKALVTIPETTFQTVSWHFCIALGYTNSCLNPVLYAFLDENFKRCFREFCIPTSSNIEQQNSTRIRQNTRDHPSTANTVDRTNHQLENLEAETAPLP", "test": "Displacement of [3H]DAMGO from human mu opioid receptor expressed in CHO cell membrane incubated for 90 mins by liquid scintillation counting method", "assay_type": "cell membranes"}, "[3]": {"target": "T1, Delta-type opioid receptor", "test": "Agonist activity at human delta opioid receptor expressed in CHO cells co-expressing beta-arrestin2 assessed as beta-arrestin2 recruitment measured after 90 mins by PathHunter assay", "assay_type": "functional, cell-based", "procedure,_shortened": "(§1)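 PathHunter CHO cells expressing human δOR and β-arrestin 2 were plated at 2,500 cells/well one day before use. Drug was applied for 90 min at 37 °C/5% CO2, followed by PathHunter assay buffer for 60 min at room temperature. Luminescence was read. Points were run in duplicate, and pEC50 was obtained by nonlinear regression; values are means ± SEM.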"}, "[4]": {"target": "T2, Mu-type opioid receptor", "test": "Agonist activity at human mu opioid receptor expressed in CHO cells co-expressing beta-arrestin2 assessed as beta-arrestin2 recruitment measured after 90 mins by PathHunter assay", "assay_type": "functional, cell-based"}, "[5]": {"target": "Mu-type opioid receptor (Mus musculus, UniProt P42866)", "sequence (P42866 whole entry)": "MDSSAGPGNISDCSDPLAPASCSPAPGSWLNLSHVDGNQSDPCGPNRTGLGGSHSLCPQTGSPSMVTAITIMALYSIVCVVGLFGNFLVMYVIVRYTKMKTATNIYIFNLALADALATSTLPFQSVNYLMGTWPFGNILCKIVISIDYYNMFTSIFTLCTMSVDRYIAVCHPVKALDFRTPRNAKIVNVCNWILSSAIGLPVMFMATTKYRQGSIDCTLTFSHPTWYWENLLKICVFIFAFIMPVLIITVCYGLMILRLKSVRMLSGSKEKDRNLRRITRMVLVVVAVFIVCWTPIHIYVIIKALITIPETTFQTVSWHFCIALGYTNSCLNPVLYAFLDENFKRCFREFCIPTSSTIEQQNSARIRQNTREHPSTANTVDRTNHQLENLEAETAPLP", "test": "Agonist activity at FLAG-tagged mouse mu opioid receptor expressed in human HEK293 cells assessed as inhibition of forskolin stimulated cAMP production preincubated for 20 mins followed by forskolin stimulation and measured after 15 mins by GloSensor assay", "assay_type": "functional, cell-based"}, "[6]": {"target": "T1, Delta-type opioid receptor", "test": "Agonist activity at human delta opioid receptor expressed in CHO cells co-expressing beta-arrestin2 assessed as beta-arrestin2 recruitment by measuring maximum efficacy measured after 90 mins by PathHunter assay", "assay_type": "functional, cell-based", "settings": "filed as agonist", "procedure,_shortened": "as §1"}, "[7]": {"target": "Delta-type opioid receptor (Mus musculus, UniProt P32300)", "sequence (P32300 whole entry)": "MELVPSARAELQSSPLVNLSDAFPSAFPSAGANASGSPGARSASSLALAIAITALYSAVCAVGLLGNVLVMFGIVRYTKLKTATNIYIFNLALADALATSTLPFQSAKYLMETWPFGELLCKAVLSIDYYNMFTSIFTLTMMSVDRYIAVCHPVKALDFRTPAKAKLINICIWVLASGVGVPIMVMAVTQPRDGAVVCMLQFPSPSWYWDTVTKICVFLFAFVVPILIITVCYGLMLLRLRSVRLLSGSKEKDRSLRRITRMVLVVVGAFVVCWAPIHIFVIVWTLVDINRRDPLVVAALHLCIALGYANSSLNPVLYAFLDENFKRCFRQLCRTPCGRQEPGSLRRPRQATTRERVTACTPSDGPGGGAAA", "test": "Agonist activity at FLAG-tagged mouse delta opioid receptor expressed in human HEK293 cells assessed as inhibition of forskolin stimulated cAMP production preincubated for 20 mins followed by forskolin stimulation and measured after 15 mins by GloSensor assay", "assay_type": "functional, cell-based", "procedure,_shortened": "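HEK293 cells transiently transfected 1:3 with FLAG-mouse δOR or HA-mouse μOR plus pGloSensor22F-cAMP; used two days later at 20,000 cells/well. GloSensor reagent (2% final) applied 90 min at room temperature, then drug 20 min, then forskolin (30 μM final) 15 min, all at room temperature. Luminescence read; triplicates; pIC50 from nonlinear regression.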"}, "[8]": {"species_on_record": "Homo sapiens", "test": "Selectivity ratio, ratio of Ki for displacement of [3H]DAMGO from human mu opioid receptor expressed in CHO cell membrane to Ki for displacement of [3H]DPDPE from human delta opioid receptor expressed in CHO cell membrane", "assay_type": "cell membranes"}}, "data": [{"smiles": "CC(C)C[C@H](NC(=O)[C@H](Cc1ccccc1)NC(=O)CNC(=O)C/C=C(\\F)[C@@H](N)Cc1ccc(O)cc1)C(N)=O", "values": [{"measurement": "Ki", "setting": "[1]", "result": 94.4, "unit": "nM"}, {"measurement": "Ki", "setting": "[2]", "result": 7.07, "unit": "nM"}, {"measurement": "EC50", "setting": "[3]", "result": 959, "unit": "nM"}, {"measurement": "EC50", "setting": "[4]", "result": 2640, "unit": "nM"}, {"measurement": "IC50", "setting": "[5]", "result": 186, "unit": "nM"}, {"measurement": "Emax", "setting": "[6]", "result": 84, "unit": "%"}, {"measurement": "IC50", "setting": "[7]", "result": 46.6, "unit": "nM"}, {"measurement": "Ratio Ki", "setting": "[8]", "result": 0.1}]}, {"smiles": "CC(C)C[C@H](NC(=O)[C@H](Cc1ccccc1)NC(=O)CNC(=O)C/C=C(\\F)[C@@H](N)Cc1ccc(O)cc1)C(=O)NC1CC1", "values": [{"measurement": "Ki", "setting": "[1]", "result": 104, "unit": "nM"}, {"measurement": "Ki", "setting": "[2]", "result": 26.1, "unit": "nM"}, {"measurement": "EC50", "setting": "[3]", "result": 693, "unit": "nM"}, {"measurement": "EC50", "setting": "[4]", "result": 4260, "unit": "nM"}, {"measurement": "IC50", "setting": "[5]", "result": 126, "unit": "nM"}, {"measurement": "Emax", "setting": "[6]", "result": 69, "unit": "%"}, {"measurement": "IC50", "setting": "[7]", "result": 152, "unit": "nM"}, {"measurement": "Ratio Ki", "setting": "[8]", "result": 0.3}]}, {"smiles": "CC(C)C[C@H](NC(=O)[C@H](Cc1ccccc1)NC(=O)CNC(=O)C/C=C(\\F)[C@@H](N)Cc1ccc(O)cc1)C(=O)N(C)C", "values": [{"measurement": "Ki", "setting": "[1]", "result": 255, "unit": "nM"}, {"measurement": "Ki", "setting": "[2]", "result": 85.4, "unit": "nM"}, {"measurement": "EC50", "setting": "[3]", "result": 3820, "unit": "nM"}, {"measurement": "EC50", "setting": "[4]", "result": 17600, "unit": "nM"}, {"measurement": "IC50", "setting": "[5]", "result": 1000, "unit": "nM"}, {"measurement": "Emax", "setting": "[6]", "result": 63, "unit": "%"}, {"measurement": "IC50", "setting": "[7]", "result": 425, "unit": "nM"}, {"measurement": "Ratio Ki", "setting": "[8]", "result": 0.3}]}, {"smiles": "CNC(=O)[C@H](CC(C)C)NC(=O)[C@H](Cc1ccccc1)NC(=O)CNC(=O)C/C=C(\\F)[C@@H](N)Cc1ccc(O)cc1", "values": [{"measurement": "Ki", "setting": "[1]", "result": 55.9, "unit": "nM"}, {"measurement": "Ki", "setting": "[2]", "result": 9.92, "unit": "nM"}, {"measurement": "EC50", "setting": "[3]", "result": 667, "unit": "nM"}, {"measurement": "EC50", "setting": "[4]", "result": 7210, "unit": "nM"}, {"measurement": "IC50", "setting": "[5]", "result": 42.7, "unit": "nM"}, {"measurement": "Emax", "setting": "[6]", "result": 90, "unit": "%"}, {"measurement": "IC50", "setting": "[7]", "result": 50.2, "unit": "nM"}, {"measurement": "Ratio Ki", "setting": "[8]", "result": 0.2}]}, {"smiles": "CC(C)C[C@H](NC(=O)[C@H](Cc1ccccc1)NC(=O)CNC(=O)C/C=C(\\F)[C@@H](N)Cc1ccc(O)cc1)C(=O)O", "values": [{"measurement": "IC50", "setting": "[5]", "result": 363, "unit": "nM"}, {"measurement": "Emax", "setting": "[6]", "result": 102, "unit": "%"}, {"measurement": "IC50", "setting": "[7]", "result": 33.7, "unit": "nM"}]}, {"smiles": "CCNC(=O)[C@H](CC(C)C)NC(=O)[C@H](Cc1ccccc1)NC(=O)CNC(=O)C/C=C(\\F)[C@@H](N)Cc1ccc(O)cc1", "values": [{"measurement": "Ki", "setting": "[1]", "result": 54.7, "unit": "nM"}, {"measurement": "Ki", "setting": "[2]", "result": 20, "unit": "nM"}, {"measurement": "EC50", "setting": "[3]", "result": 695, "unit": "nM"}, {"measurement": "EC50", "setting": "[4]", "result": 2260, "unit": "nM"}, {"measurement": "IC50", "setting": "[5]", "result": 178, "unit": "nM"}, {"measurement": "Emax", "setting": "[6]", "result": 70, "unit": "%"}, {"measurement": "IC50", "setting": "[7]", "result": 66.2, "unit": "nM"}, {"measurement": "Ratio Ki", "setting": "[8]", "result": 0.4}]}]}
